Results published in PMC7611836 (Journal of natural products, 2020).
Where two headings read alike, the source gives them in different places.

Key:
C4-2 cells [1] = assay: Oxygen consumption rate; format: cell-based, Human; conditions: 1 μM
Procedure, shortened: (§1)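 Mycoplasma-tested cells, 20,000 per poly-L-lysine-coated well, 16 h at 37 °C, 5% CO2. Moved to carbonate-free RPMI assay buffer (4.5 g L-1 glucose, pyruvate, pH 7.4) for 60 min CO2-free. […] Rotenone-insensitive rate subtracted; traces set to 100% pre-addition. n = 6 treated, 16 control; mean ± S.E.M.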

C4-2B cells [2] = assay: Oxygen consumption rate; format: cell-based, Human; conditions: 1 μM
Procedure, shortened: as §1

PNT2 cells [3] = assay: Oxygen consumption rate; format: cell-based, Human; conditions: 1 μM
Procedure, shortened: as §1

C4-2 cells [4] = assay: Cell growth curves; format: cell-based, Human; conditions: 1 μM
Procedure, shortened: (§2)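 Cells were seeded at 1,000 per well in RPMI 1640 with 10% FBS, 25 mM HEPES and 1 mM pyruvate, then grown with 1 μM test compound. Read-out was confluence (% of well surface covered by adherent cells) over time, also taken after 150 h. Eight replicates per condition; mean ± S.E.M.; unpaired two-tailed t-test.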

C4-2B cells [5] = assay: Cell growth curves; format: cell-based, Human; conditions: 1 μM
Procedure, shortened: as §2

C4-2B cells [6] = assay: Cell viability and cell count; format: cell-based, Human; conditions: 1 μM, 48 hours
Procedure, shortened: (§3)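 150,000 cells per well were grown overnight, then given 1 μM test compound (ethanolic stock diluted in medium) or ethanol control for 48 h. Cells were trypsinized, pelleted (400 x g, 5 min), resuspended in PBS, stained with acridine orange/DAPI, and read for viability and count. n = 4 treated, 10 control; mean ± S.E.M.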

cancer cell = conditions: Annexin V flow cytometry; cited from earlier work
PNT2 cells [7] = assay: Cell growth curves; format: cell-based, Human; conditions: 1 μM
C4-2 cells [8] = assay: Cell viability and cell count; format: cell-based, Human; conditions: 1 μM, 48 hours
Procedure, shortened: as §3

PNT2 cells [9] = assay: Cell viability and cell count; format: cell-based, Human; conditions: 1 μM, 48 hours
Procedure, shortened: as §3

[10] = cited from earlier work; for neurotoxicity / crossing of the blood-brain barrier: rats and mice; for detection in brain as metabolite of 1 and 2: rat model of Parkinson's disease
[11] = tested on: A-549 lung, HCT-8 intestinal, RPMI-7951 skin, TE671 brain, and KB cervical cancer cells; conditions: range over all cell types; cited from earlier work

COc1cc2c(cc1OC)[C@@H]1C(=O)c3ccc4c(c3O[C@@H]1CO2)C[C@H](C(C)CO)O4 (mixture of isomers) [compound 5, (6aS,12aS,5′R,6′R)- and (6aS,12aS,5′R,6′S)-6′,7′-Dihydroamorphigenin]
oxygen consumption rate (C4-2 cells [1]): powerful effect
oxygen consumption rate (C4-2B cells [2]): powerful effect
oxygen consumption rate (PNT2 cells [3]): powerful effect
proliferation (cell growth) (C4-2 cells [4]): particularly affected
proliferation (cell growth) (C4-2B cells [5]): responded
cell count (C4-2B cells [6]): marginal effects

Cc1nc(-c2nc(-c3ccc(OC(F)(F)F)cc3)no2)nn1Cc1cccc(N2CCC(S(C)(=O)=O)CC2)c1 [IACS-01079]
effect on cancer cell proliferation and viability (cancer cell): inhibit both cancer cell proliferation and viability

C=C(C)[C@H]1Cc2c(ccc3c2O[C@@H]2COc4cc(OC)c(OC)cc4[C@@H]2C3=O)O1 [compound 1, rotenone]
proliferation (cell growth) (C4-2 cells [4]): did not proliferate
proliferation (cell growth) (C4-2B cells [5]): did not proliferate
proliferation (cell growth) (PNT2 cells [7]): retained their ability to proliferate, albeit at a substantially reduced rate
cell count (C4-2 cells [8]): affected cell counts
cell count (C4-2B cells [6]): affected cell counts
cell count (PNT2 cells [9]): affected cell counts
neurotoxicity ([10]; 3 mg kg^-1 day^-1): cause neuronal damage
crossing of the blood-brain barrier [10]: cross the blood-brain barrier

COc1cc2c(cc1OC)[C@@H]1C(=O)c3ccc4c(c3O[C@@H]1CO2)C=CC(C)(C)O4 [compound 2, deguelin]
neurotoxicity ([10]; 6 mg kg^-1 day^-1): cause neuronal damage
crossing of the blood-brain barrier [10]: cross the blood-brain barrier

COc1cc2c(cc1OC)[C@@H]1C(=O)c3ccc4c(c3O[C@@H]1CO2)C[C@H](C(C)(C)O)O4 [compound 4, (6aS,12aS,5′R)-Dalpanol]
ED50 (half-maximal effective concentration), cytotoxicity [11]: 0.48 to 4.83 µg/mL

C=C(C)[C@H]1Cc2c(ccc3c2O[C@@H]2COc4cc(OC)c(OC)cc4[C@]2(O)C3=O)O1 [compound 7, (6aR,12aR,5′R)-Rotenolone]
detection in brain as metabolite of 1 and 2 [10]: detected in the brains of treated animals
crossing of the blood-brain barrier [10]: cross the BBB

COc1cc2c(cc1OC)[C@]1(O)C(=O)c3ccc4c(c3O[C@@H]1CO2)C=CC(C)(C)O4 [compound 8, tephrosin]
detection in brain as metabolite of 1 and 2 [10]: detected in the brains of treated animals
crossing of the blood-brain barrier [10]: cross the BBB
